Experimental data from different studies.
Protocols differ between the studies behind these lines.
LATS1: Serine/threonine-protein kinase LATS1 (LATS1, Homo sapiens, UniProt O95835)
SLC18A2: Synaptic vesicular amine transporter (SLC18A2, Homo sapiens, UniProt Q05940)
CA1: Carbonic anhydrase 1 (CA1, Homo sapiens, UniProt P00915)

SMILES | target | assay | conditions | IC50 [µM]
OC1(c2ccc(-c3ccnc4[nH]cc(F)c34)cc2)CCCNC1 (centres unmarked) | LATS1 | target engagement in cells, BRET |  | 9.97
COc1cc2ncnc(Nc3ccc(F)c(Cl)c3)c2cc1NC(=O)/C=C/CN1CCCCC1 | SLC18A2 | transporter uptake, inhibitor, radiometric | cell membranes | 0.433
O=C(O)COCCN1CCN(C(c2ccccc2)c2ccc(Cl)cc2)CC1 (centres unmarked) | CA1 | enzyme activity, inhibitor, absorbance | pH 7.4 | 14.6
CC(=O)N1C[C@@H](C)[C@](O)(c2c(C)cc(-c3ccnc4[nH]cc(F)c34)cc2F)[C@@H](C)C1 | LATS1 | target engagement in cells, BRET |  | 0.077
CC(C)[C@H](N)C(=O)OCCOCn1cnc2c(=O)[nH]c(N)nc21 | Carbonic anhydrase 2 (CA2, Homo sapiens, UniProt P00918) | enzyme activity, inhibitor, absorbance | pH 7.4 | 9.1
OC1(c2ccc(-c3ccnc4[nH]cc(F)c34)cc2)CCNC1 (centres unmarked) | LATS1 | target engagement in cells, BRET |  | 10.3
CCOc1ccccc1OCCN[C@H](C)Cc1ccc(OC)c(S(N)(=O)=O)c1 | SLC18A2 | transporter uptake, inhibitor |  | 1.86
OCCOCCN1CCN(C(c2ccccc2)c2ccc(Cl)cc2)CC1 (centres unmarked) | CA1 | enzyme activity, inhibitor, absorbance | pH 7.4 | 15.1
OC1(c2ccc(Cl)c(C(F)(F)F)c2)CCN(CCCC(c2ccc(F)cc2)c2ccc(F)cc2)CC1 | SLC18A2 | transporter uptake, inhibitor, radiometric | cell membranes | 0.594
Nc1nc2c(ncn2COCCO)c(=O)[nH]1 | CA1 | enzyme activity, inhibitor, absorbance | pH 7.4 | 10.8
C=CCNc1c2c([nH]c(=O)c1C(=O)OCC)CCC2 | Gag-Pol polyprotein, reverse transcriptase (gag-pol, Human immunodeficiency virus 1, UniProt P03366) | enzyme activity, inhibitor |  | > 100
N#Cc1ccc2[nH]cc(CCCCN3CCN(c4ccc5oc(C(N)=O)cc5c4)CC3)c2c1 | SLC18A2 | transporter uptake, inhibitor, radiometric | cell membranes | 0.069
NC(=O)c1nnn(Cc2cc(Cl)c(C(=O)c3ccc(Cl)cc3)c(Cl)c2)c1N | Alpha-2A adrenergic receptor (ADRA2A, Homo sapiens, UniProt P08913) | cAMP, antagonist |  | 0.612
CCOCCn1c(C2CCN(CCc3ccc(C(C)(C)C(=O)O)cc3)CC2)nc2ccccc21 | CA1 | enzyme activity, inhibitor, absorbance | pH 7.4 | 14
OC1(c2ccc(-c3ccnc4[nH]cc(F)c34)cc2)CNC1 | LATS1 | target engagement in cells, BRET |  | 28.4
CCCCN(CCCC)CCC(O)c1cc2c(Cl)cc(Cl)cc2c2cc(C(F)(F)F)ccc12 (centres unmarked) | SLC18A2 | transporter uptake, inhibitor, radiometric | cell membranes | 0.94
Cc1cc(-c2ccnc3[nH]cc(F)c23)cc(F)c1[C@@]1(O)[C@H](C)CN(C2CCS(=O)(=O)CC2)C[C@@H]1C | LATS1 | target engagement in cells, BRET |  | 0.136
COc1ccnc(C[S+]([O-])c2nc3ccc(OC(F)F)cc3[nH]2)c1OC (centres unmarked) | CA1 | enzyme activity, inhibitor, absorbance | pH 7.4 | 10.6
Cc1cc(-c2ccnc3[nH]cc(F)c23)cc(F)c1[C@@]1(O)[C@H](C)CN(C2COC2)C[C@@H]1C | LATS1 | target engagement in cells, BRET |  | 0.058
Clc1ccc(Cn2c(CN3CCCC3)nc3ccccc32)cc1 | SLC18A2 | transporter uptake, inhibitor |  | 7.23
